Assay results: ChEMBL document CHEMBL1139904, “2-hydroxy-N-arylbenzenesulfonamides as ATP-citrate lyase inhibitors” (Bioorg Med Chem Lett, 2007)
One block for each compound: values may come before it.

Legend:
ATP-citrate synthase = molecular target: T1, ATP-citrate synthase (Homo sapiens, UniProt P53396); test: Inhibition of human recombinant ATP-citrate lyase
T1 sequence (P53396 whole entry): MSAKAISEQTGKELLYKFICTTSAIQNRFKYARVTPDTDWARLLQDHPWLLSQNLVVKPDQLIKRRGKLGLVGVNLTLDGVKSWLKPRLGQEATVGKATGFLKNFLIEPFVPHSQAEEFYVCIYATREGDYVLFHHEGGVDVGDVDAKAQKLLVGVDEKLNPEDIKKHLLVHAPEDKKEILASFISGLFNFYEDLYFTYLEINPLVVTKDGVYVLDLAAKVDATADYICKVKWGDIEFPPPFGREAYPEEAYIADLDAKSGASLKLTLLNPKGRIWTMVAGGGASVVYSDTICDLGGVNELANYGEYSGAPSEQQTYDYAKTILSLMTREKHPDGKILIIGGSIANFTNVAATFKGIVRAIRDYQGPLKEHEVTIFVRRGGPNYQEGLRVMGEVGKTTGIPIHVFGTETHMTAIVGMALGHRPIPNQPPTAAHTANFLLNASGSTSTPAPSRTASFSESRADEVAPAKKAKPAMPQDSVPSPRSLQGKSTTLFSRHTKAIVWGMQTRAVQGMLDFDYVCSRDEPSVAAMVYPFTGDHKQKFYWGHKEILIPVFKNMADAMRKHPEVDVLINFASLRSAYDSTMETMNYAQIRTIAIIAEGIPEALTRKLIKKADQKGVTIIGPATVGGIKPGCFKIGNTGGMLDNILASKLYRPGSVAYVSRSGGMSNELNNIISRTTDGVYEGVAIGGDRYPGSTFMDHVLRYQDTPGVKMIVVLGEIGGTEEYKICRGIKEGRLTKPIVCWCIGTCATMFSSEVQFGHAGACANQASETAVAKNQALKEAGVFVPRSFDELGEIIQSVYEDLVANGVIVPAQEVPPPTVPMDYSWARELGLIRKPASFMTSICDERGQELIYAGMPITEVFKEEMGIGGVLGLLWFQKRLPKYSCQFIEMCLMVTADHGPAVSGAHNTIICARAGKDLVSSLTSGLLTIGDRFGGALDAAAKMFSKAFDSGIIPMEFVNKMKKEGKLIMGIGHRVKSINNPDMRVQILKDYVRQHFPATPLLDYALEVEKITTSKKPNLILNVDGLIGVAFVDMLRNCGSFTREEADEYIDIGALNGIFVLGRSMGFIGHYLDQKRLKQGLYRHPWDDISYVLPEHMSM
Procedure, shortened: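 Recombinant human ACL enzyme assay; values are at least two separate measurements.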

Mus musculus [1] = test: Increase in food consumption in normal fat diet C57BL/6 mouse at 10 mg/kg; assay type: functional
Mus musculus [2] = test: Reduction of cholesterol level in high-fat diet C57BL/6 mouse at 10 mg/kg; assay type: functional; set-up: scale not given: the % may be the effect or the level left
Procedure, shortened: (§1)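 Eight-week-old C57BL/6 mice (~30 g), five per group. High-fat diet (30% coconut oil, 45% sucrose) admixed with compound to give 10 or 100 mg/kg/day, versus high-fat and normal-chow controls, for 34 days. Food intake and body weight tracked; plasma lipids and fasting glucose assessed weekly. Lipid/glucose changes expressed as % reduction versus high-fat controls at day 29.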

Mus musculus [3] = test: Reduction of body weight gain in high-fat diet C57BL/6 mouse at 10 mg/kg after 29 days; assay type: functional; set-up: scale not given: the % may be the effect or the level left; procedure, shortened: as §1
Mus musculus [4] = test: Reduction of triglycerides in high-fat diet C57BL/6 mouse at 10 mg/kg; assay type: functional; set-up: scale not given: the % may be the effect or the level left; procedure, shortened: as §1
Mus musculus [5] = test: Reduction of fasting plasma glucose level in C57BL/6 mouse at 100 mg/kg; assay type: functional; set-up: scale not given: the % may be the effect or the level left; procedure, shortened: as §1
Acetyl-CoA carboxylase 1 = Acetyl-CoA carboxylase 1 (Homo sapiens, UniProt Q13085); test: Inhibition of human ACC1
Mus musculus [6] = test: Reduction of fat in high-fat diet C57BL/6 mouse at 10 mg/kg after 34 days; set-up: scale not given: the % may be the effect or the level left
Mus musculus [7] = test: Reduction of fat in high-fat diet C57BL/6 mouse at 100 mg/kg after 34 days; set-up: scale not given: the % may be the effect or the level left
Acetyl-CoA carboxylase 2 = Acetyl-CoA carboxylase 2 (Homo sapiens, UniProt O00763); test: Inhibition of human ACC2
[8] = Tmax in mouse at 10 mg/kg, po; conditions: in vivo
Mus musculus [9] = test: Reduction of triglycerides in high-fat diet C57BL/6 mouse at 100 mg/kg; assay type: functional; set-up: scale not given: the % may be the effect or the level left; procedure, shortened: as §1
Mus musculus [10] = test: Reduction of cholesterol level in high-fat diet C57BL/6 mouse at 100 mg/kg; assay type: functional; set-up: scale not given: the % may be the effect or the level left; procedure, shortened: as §1
HepG2 [11] = test: Cytotoxicity against HepG2 cells upto 50 uM by Alamar blue assay; conditions: Homo sapiens
[12] = Oral bioavailability in mouse at 10 mg/kg; assay type: ADME, organism-based; conditions: in vivo
Procedure, shortened: (§2)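 Mice dosed at 10 mg/kg both iv and po; vehicle 10% ethanol, 45% water, 45% PEG-400. Standard PK parameters derived: oral bioavailability, half-life, Cmax (po), Tmax (po), total body clearance.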

HepG2 [13] = test: Inhibition of total lipid synthesis HepG2 cells assessed as incorporation of [14C]total lipids after 6 hrs; assay type: functional, cell-based; conditions: Homo sapiens, HepG2, 6 h
Procedure, shortened: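 HepG2 cells incubated 6 h after compound addition, with [14C]-alanine present for the final 4 h; label incorporation into total lipid measured.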

Mus musculus [14] = test: Increase in food consumption in high-fat diet C57BL/6 mouse at 10 mg/kg; assay type: functional; procedure, shortened: as §1
[15] = Cmax in mouse at 10 mg/kg, po; assay type: ADME, organism-based; set-up: dose 10 mg/kg, route oral; conditions: in vivo; procedure, shortened: as §2
Mus musculus [16] = test: Reduction of body weight gain in high-fat diet C57BL/6 mouse at 100 mg/kg after 29 days; assay type: functional; set-up: scale not given: the % may be the effect or the level left; procedure, shortened: as §1
[17] = Half life in mouse at 10 mg/kg, iv and po; assay type: ADME, organism-based; set-up: dose 10 mg/kg, route oral; conditions: in vivo; procedure, shortened: as §2
Mus musculus [18] = test: Reduction of fasting plasma glucose level in C57BL/6 mouse at 10 mg/kg; assay type: functional; set-up: scale not given: the % may be the effect or the level left; procedure, shortened: as §1

Acetyl-CoA carboxylase 2, sequence (O00763 whole entry): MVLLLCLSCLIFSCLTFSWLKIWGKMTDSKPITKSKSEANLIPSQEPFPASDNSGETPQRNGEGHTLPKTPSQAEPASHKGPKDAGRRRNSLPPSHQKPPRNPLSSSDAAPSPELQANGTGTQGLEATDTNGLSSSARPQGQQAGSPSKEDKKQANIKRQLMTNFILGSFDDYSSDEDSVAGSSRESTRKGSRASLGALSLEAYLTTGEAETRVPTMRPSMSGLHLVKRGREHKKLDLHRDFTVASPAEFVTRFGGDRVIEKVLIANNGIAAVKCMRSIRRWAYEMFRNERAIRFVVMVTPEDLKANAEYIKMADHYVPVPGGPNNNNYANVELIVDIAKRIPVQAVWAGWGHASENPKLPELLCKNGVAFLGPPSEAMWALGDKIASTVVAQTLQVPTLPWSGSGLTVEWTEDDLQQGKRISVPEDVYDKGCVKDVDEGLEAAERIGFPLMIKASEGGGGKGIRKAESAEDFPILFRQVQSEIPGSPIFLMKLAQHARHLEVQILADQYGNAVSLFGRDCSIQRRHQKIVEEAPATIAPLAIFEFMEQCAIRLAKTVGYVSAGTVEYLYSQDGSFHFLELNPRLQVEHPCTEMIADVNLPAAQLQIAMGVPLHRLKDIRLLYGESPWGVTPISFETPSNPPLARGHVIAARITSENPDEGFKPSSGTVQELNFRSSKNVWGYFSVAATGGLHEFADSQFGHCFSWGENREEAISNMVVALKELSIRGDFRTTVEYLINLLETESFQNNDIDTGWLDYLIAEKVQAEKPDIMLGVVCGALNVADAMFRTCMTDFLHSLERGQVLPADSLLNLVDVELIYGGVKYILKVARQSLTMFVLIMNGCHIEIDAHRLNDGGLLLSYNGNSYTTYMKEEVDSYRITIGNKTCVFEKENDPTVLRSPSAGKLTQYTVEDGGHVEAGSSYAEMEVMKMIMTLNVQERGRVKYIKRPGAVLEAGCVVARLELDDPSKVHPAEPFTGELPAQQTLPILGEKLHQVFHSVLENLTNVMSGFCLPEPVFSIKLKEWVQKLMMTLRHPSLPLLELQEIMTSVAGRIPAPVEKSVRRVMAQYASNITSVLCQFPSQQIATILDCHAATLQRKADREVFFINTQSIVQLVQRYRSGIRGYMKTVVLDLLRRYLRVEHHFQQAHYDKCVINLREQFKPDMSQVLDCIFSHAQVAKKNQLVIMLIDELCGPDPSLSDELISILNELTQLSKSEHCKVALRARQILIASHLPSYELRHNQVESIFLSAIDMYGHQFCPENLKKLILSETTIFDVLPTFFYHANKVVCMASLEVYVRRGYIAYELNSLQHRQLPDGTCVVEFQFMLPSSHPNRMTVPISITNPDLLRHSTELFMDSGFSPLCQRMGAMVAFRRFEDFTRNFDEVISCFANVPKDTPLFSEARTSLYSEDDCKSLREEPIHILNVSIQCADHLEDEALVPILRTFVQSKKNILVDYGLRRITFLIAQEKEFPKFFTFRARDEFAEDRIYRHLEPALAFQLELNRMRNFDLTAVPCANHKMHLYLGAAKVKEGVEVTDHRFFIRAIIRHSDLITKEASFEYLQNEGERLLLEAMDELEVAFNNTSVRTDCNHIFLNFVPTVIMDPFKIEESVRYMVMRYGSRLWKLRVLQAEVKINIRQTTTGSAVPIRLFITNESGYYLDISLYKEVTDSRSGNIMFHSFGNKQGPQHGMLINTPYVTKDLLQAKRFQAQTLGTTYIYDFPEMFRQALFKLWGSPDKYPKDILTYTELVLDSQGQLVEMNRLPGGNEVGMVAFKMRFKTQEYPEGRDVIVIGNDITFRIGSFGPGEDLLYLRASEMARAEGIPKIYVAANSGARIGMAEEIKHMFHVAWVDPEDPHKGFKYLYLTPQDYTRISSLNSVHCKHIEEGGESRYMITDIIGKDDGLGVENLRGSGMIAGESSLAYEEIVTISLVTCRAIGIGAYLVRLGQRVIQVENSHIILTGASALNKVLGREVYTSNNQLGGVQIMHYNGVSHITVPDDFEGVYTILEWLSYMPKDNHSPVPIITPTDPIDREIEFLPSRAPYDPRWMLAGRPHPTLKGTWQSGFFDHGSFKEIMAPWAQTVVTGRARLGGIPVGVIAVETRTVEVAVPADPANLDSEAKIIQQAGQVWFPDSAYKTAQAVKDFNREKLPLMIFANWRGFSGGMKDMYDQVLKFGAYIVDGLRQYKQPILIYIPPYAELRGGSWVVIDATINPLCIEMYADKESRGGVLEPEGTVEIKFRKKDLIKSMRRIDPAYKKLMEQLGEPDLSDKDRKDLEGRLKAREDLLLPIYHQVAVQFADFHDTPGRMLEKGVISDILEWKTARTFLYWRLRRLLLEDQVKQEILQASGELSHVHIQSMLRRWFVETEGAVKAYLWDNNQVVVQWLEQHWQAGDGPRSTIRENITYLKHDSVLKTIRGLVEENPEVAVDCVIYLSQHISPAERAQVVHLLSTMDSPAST

IC50 (ATP-citrate synthase): 7.6 µM
Compound: O=S(=O)(Nc1cc(F)cc(F)c1)c1cc(Cl)cc(Cl)c1O

IC50 (ATP-citrate synthase): 0.13 µM
IC50 (Acetyl-CoA carboxylase 1): 6 µM
IC50 (Acetyl-CoA carboxylase 2): 12 µM
Tmax [8]: 0.5 h
bioavailability [12]: 55%
IC50 (HepG2 [13]): 8 µM
Cmax [15]: 13 µM
half-life [17]: 2.1 h
Compound: COc1ccc(-c2ccccc2)cc1NS(=O)(=O)c1cc(Cl)cc(Cl)c1O
Activity (Mus musculus [1]): 4 g/day
Activity (Mus musculus [2]): -9%
Activity (Mus musculus [3]): 7.2%
Activity (Mus musculus [4]): -26%
Activity (Mus musculus [5]): -32%
Activity (Mus musculus [6]): 12.9%
Activity (Mus musculus [7]): 7.3%
Activity (Mus musculus [9]): -26%
Activity (Mus musculus [10]): -19%
Activity (HepG2 [11]): Not toxic
Activity (Mus musculus [14]): 3.2 g/day
Activity (Mus musculus [16]): 3%
Activity (Mus musculus [18]): -48%

IC50 (ATP-citrate synthase): 0.19 µM
Compound: O=S(=O)(Nc1c(-c2ccccc2)cc(-c2ccccc2)cc1-c1ccccc1)c1cc(Cl)cc(Cl)c1O

IC50 (ATP-citrate synthase): 0.15 µM
Compound: O=C(O)C[C@@](O)(C(=O)O)[C@H](O)C(=O)O

IC50 (ATP-citrate synthase): 0.34 µM
Compound: O=C(OC/C=C\c1ccccc1)c1ccccc1NS(=O)(=O)c1cc(Cl)cc(Cl)c1O

The next lines start with the compound.

Compound: CC(C)(C)c1cc(NS(=O)(=O)c2cc(Cl)cc(Cl)c2O)cc(C(C)(C)C)c1
IC50 (ATP-citrate synthase): 1.1 µM

Compound: CC(C)(C)c1ccc(C(C)(C)C)c(NS(=O)(=O)c2cc(Cl)cc(Cl)c2O)c1
IC50 (ATP-citrate synthase): 5.6 µM

Compound: CC1CCC(C(C)C)C(OC(=O)c2ccccc2NS(=O)(=O)c2cc(Cl)cc(Cl)c2O)C1 (stereo not drawn)
IC50 (ATP-citrate synthase): 0.37 µM

Compound: CCCCCCc1ccc(NS(=O)(=O)c2cc(Cl)cc(Cl)c2O)cc1
IC50 (ATP-citrate synthase): 6.9 µM

Compound: O=S(=O)(Nc1cccc(Oc2ccccc2)c1)c1cc(Cl)cc(Cl)c1O
IC50 (ATP-citrate synthase): 8.1 µM

Compound: O=C(O)C[C@@](O)(C[C@H](O)CCCCCCc1ccc(Cl)cc1Cl)C(=O)O
IC50 (ATP-citrate synthase): 2.1 µM

Compound: O=S(=O)(Nc1cc(Cl)cc(Cl)c1)c1cc(Cl)cc(Cl)c1O
IC50 (ATP-citrate synthase): 2.3 µM

Compound: CC(=O)N(C)c1ccc(NS(=O)(=O)c2cc(Cl)cc(Cl)c2O)cc1
IC50 (ATP-citrate synthase): 10.9 µM
